Measured values: PMC7856085 (Archives of biochemistry and biophysics, 2020)

How the values were obtained:
[1] = system: SmPutA; test: Fluorescence-based thermal shift assay; type: binding, Sinorhizobium meliloti; conditions: compound at 62.5 mM; ligand-free SmPutA T1/2 40.2 °C
[2] = biological target: GSALDH activity of SmPutA (Sinorhizobium meliloti, UniProt F7X6I3); test: GSALDH activity measurements; type: biochemical; conditions: for Ki / α: P5C variable substrate
[3] = system: GSALDH active site of SmPutA; test: Co-crystallization / electron density in the GSALDH active site; parameters: species or system Sinorhizobium meliloti; conditions: co-crystallization at 50 mM
How it was run: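 Recombinant SmPutA (expressed in E. coli) at 6 mg/mL in 50 mM Tris pH 8.0, 50 mM NaCl, 5% glycerol, 0.5 mM TCEP. Sitting-drop co-crystallization at 13 °C against 19% PEG-3350, 0.2 M ammonium sulfate, 0.1 M MgCl2, 0.1 M HEPES pH 8.0, 0.1 M sodium formate. Ligand at 50 mM, with or without 10 mM NAD+. Cryoprotected with added 15% PEG-200. Ligand density checked with polder omit maps.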

[4] = biological target: mammalian GSALDH; conditions: competitive with P5C; cited from earlier work
[5] = Competitive model, NAD+ fixed at 0.2 mM
[6] = Mixed model, NAD+ fixed at 0.2 mM
[7] = Uncompetitive model, NAD+ fixed at 0.2 mM

Row | Structure (SMILES) | ΔT1/2 (increase of midpoint of stability curve) [1] | Ki [2, 5] | Ki [2, 6] | α [2, 6] | also measured
1 | O=C(O)[C@H]1C[C@@H](O)CN1 [CHDP, cis-4-hydroxy-D-proline] | 4.0 °C | 8 mM | 25 mM | 0.9 ± 0.5 | –
2 | O=C(O)[C@@H]1C[C@H](O)CN1 [CHLP, cis-4-hydroxy-L-proline] | 2.1 °C | – | – | – | Inhibition of the GSALDH activity of SmPutA ([2]; fit to competitive model, L-P5C variable substrate, NAD+ fixed): does not inhibit; Binding to GSALDH site (electron density) [3]: does not bind GSALDH
3 | O=C(O)[C@H]1CCCN1 [D-Pro, D-proline] | – | 1.5 ± 0.5 mM | – | – | Ki [2, 7]: 4.5 ± 0.2 mM
4 | O=C(O)C1CCC=N1 [L-P5C, Δ^1-pyrroline-5-carboxylate] | – | – | – | – | Km ([2]; substrate of GSALDH activity of SmPutA, NAD+ fixed at 0.2 mM): 300 ± 100 µM
5 | O=C(O)[C@@H]1CCCN1 [L-Pro, L-proline] | – | 11 mM | – | – | Ki [2, 7]: 19 mM; Ki [4]: 3 mM
6 | O=C(O)[C@H]1C[C@H](O)CN1 [THDP, trans-4-hydroxy-D-proline] | 5.6 °C | 4.5 ± 0.5 mM | 10 mM | 1.6 ± 0.4 | –
7 | O=C(O)[C@@H]1C[C@@H](O)CN1 [THLP, trans-4-hydroxy-L-proline] | 2.9 °C | 7 mM | 27 mM | 0.6 ± 0.1 | –
